According to ChEMBL document CHEMBL3804761, “Synthesis of a stable and orally bioavailable englerin analogue” (Bioorg Med Chem Lett, 2016):

Experiments:
Type in all cases: functional
[1] = Growth inhibition of human RXF393 cells assessed as cell growth at 10 uM incubated for 48 hrs by sulforhodamine B assay relative to control; conditions: RXF 393, 48 h, read-out: Activity
In short: (§1)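 Run in the standard NCI 60-cell-line screen. Cells were exposed to drug for two days, and the read-out was sulforhodamine B staining. Compound was tested at a single final concentration of 10 µM in every line, and results are reported as growth percent.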

[2] = Growth inhibition of human TK10 cells assessed as cell growth at 10 uM incubated for 48 hrs by sulforhodamine B assay relative to control; conditions: TK-10, 48 h, read-out: Activity
In short: (§2)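 NCI 60-cell line standard protocol, one-dose screen: single final concentration 10 µM, 2-day drug exposure, sulforhodamine B (SRB) endpoint; read-out is growth percent relative to untreated control.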

[3] = Growth inhibition of human LOXIMVI cells assessed as cell growth at 10 uM incubated for 48 hrs by sulforhodamine B assay relative to control; conditions: LOX IMVI, read-out: Activity
In short: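 Single-dose screen in the NCI 60-cell-line panel at one final concentration of 10 µM. Two-day drug exposure with a sulforhodamine B endpoint. Values are growth percent for each cell line.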

[4] = Growth inhibition of human HCT15 cells incubated for 48 hrs by sulforhodamine B assay; conditions: HCT-15, 48 h
In short: (§3)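 NCI 60-cell-line panel, standard protocol. Cells exposed to compound for two days, growth read by sulforhodamine B staining. Tested at five 10-fold dilutions, top concentration 100 µM, to give dose-response curves.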

[5] = Growth inhibition of human UACC257 cells incubated for 48 hrs by sulforhodamine B assay; conditions: UACC-257, 48 h
In short: (§4)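 Tested in the standard NCI 60-cell-line protocol with two-day drug exposure and a sulforhodamine B endpoint. Compounds were first screened at a single final concentration of 10 µM, reported as growth percent. They were then run as five 10-fold dilutions starting from a high concentration of 100 µM to give dose-response curves.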

MDA-MB-435 = experiment: Growth inhibition of human MDA-MB-435 cells assessed as cell growth at 10 uM incubated for 48 hrs by sulforhodamine B assay relative to control; conditions: MDA-MB-435, 48 h, read-out: Activity; in short: as §1
[6] = Growth inhibition of human SW620 cells incubated for 48 hrs by sulforhodamine B assay; conditions: SW-620, 48 h; in short: as §4
U-251 = experiment: Growth inhibition of human U251 cells incubated for 48 hrs by sulforhodamine B assay; conditions: U-251, 48 h; in short: as §4
786-0 = experiment: Growth inhibition of human 786-0 cells assessed as cell growth at 10 uM incubated for 48 hrs by sulforhodamine B assay relative to control; conditions: 786-0, 48 h, read-out: Activity; in short: as §1
[7] = Growth inhibition of human UACC62 cells assessed as cell growth at 10 uM incubated for 48 hrs by sulforhodamine B assay relative to control; conditions: UACC-62, 48 h, read-out: Activity; in short: as §2
SN12C [8] = experiment: Growth inhibition of human SN12C cells assessed as cell growth at 10 uM incubated for 48 hrs by sulforhodamine B assay relative to control; conditions: read-out: Activity; in short: as §1
NCI/ADR-RES = experiment: Growth inhibition of human NCI/ADR-RES cells incubated for 48 hrs by sulforhodamine B assay; in short: as §3
SK-MEL-2 = experiment: Growth inhibition of human SK-MEL-2 cells incubated for 48 hrs by sulforhodamine B assay; conditions: SK-MEL-2, 48 h; in short: as §3
[9] = Growth inhibition of human SNB19 cells assessed as cell growth at 10 uM incubated for 48 hrs by sulforhodamine B assay relative to control; conditions: SNB-19, 48 h, read-out: Activity; in short: as §1
SK-MEL-5 = experiment: Growth inhibition of human SK-MEL-5 cells assessed as cell growth at 10 uM incubated for 48 hrs by sulforhodamine B assay relative to control; conditions: SK-MEL-5, 48 h, read-out: Activity; in short: as §1
NCI-H522 = experiment: Growth inhibition of human NCI-H522 cells assessed as cell growth at 10 uM incubated for 48 hrs by sulforhodamine B assay relative to control; conditions: NCI-H522, 48 h, read-out: Activity; in short: as §1
[10] = Growth inhibition of human PC3 cells incubated for 48 hrs by sulforhodamine B assay; conditions: PC-3, 48 h; in short: as §3
[11] = Growth inhibition of human Caki1 cells assessed as cell growth at 10 uM incubated for 48 hrs by sulforhodamine B assay relative to control; conditions: CAKI-1, 48 h, read-out: Activity; in short: as §1
[12] = Growth inhibition of human UO31 cells incubated for 48 hrs by sulforhodamine B assay; conditions: UO-31, 48 h; in short: as §4
[13] = Growth inhibition of human SKOV3 cells assessed as cell growth at 10 uM incubated for 48 hrs by sulforhodamine B assay relative to control; conditions: SK-OV-3, 48 h, read-out: Activity; in short: as §1
MDA-MB-231 = experiment: Growth inhibition of human MDA-MB-231 cells assessed as cell growth at 10 uM incubated for 48 hrs by sulforhodamine B assay relative to control; conditions: MDA-MB-231, 48 h, read-out: Activity; in short: as §1
A549 = experiment: Growth inhibition of human A549/ATCC cells assessed as cell growth at 10 uM incubated for 48 hrs by sulforhodamine B assay relative to control; conditions: A549, 48 h, read-out: Activity; in short: as §1
SN12C [14] = experiment: Growth inhibition of human SN12C cells incubated for 48 hrs by sulforhodamine B assay; in short: as §4
[15] = Growth inhibition of human BT549 cells assessed as cell growth at 10 uM incubated for 48 hrs by sulforhodamine B assay relative to control; conditions: BT-549, 48 h, read-out: Activity; in short: as §1
MCF7 = experiment: Growth inhibition of human MCF7 cells incubated for 48 hrs by sulforhodamine B assay; conditions: MCF7, 48 h; in short: as §3
HT-29 = experiment: Growth inhibition of human HT-29 cells incubated for 48 hrs by sulforhodamine B assay; conditions: HT-29, 48 h; in short: as §3
K562 = experiment: Growth inhibition of human K562 cells assessed as cell growth at 10 uM incubated for 48 hrs by sulforhodamine B assay relative to control; conditions: K562, 48 h, read-out: Activity; in short: as §1
[16] = Growth inhibition of human SNB19 cells incubated for 48 hrs by sulforhodamine B assay; conditions: SNB-19, 48 h; in short: as §4
[17] = read-out: pLC50 (the source's name) (converted)

C/C(=C\C(=O)O[C@H]1[C@@H]2[C@H](C)CC[C@H]2[C@]2(C)O[C@@]1(C(C)C)C[C@H]2NC(=O)CO)c1ccccc1
growth at 10 µM [1]: 73.5% | growth at 10 µM [2]: 109% | growth at 10 µM [3]: 100% | GI50 [4]: 34.7 µM | LC50 [4]: > 100 µM | TGI ([4]; read-out: pTGI (converted)): > 100 µM | GI50 [5]: 34.7 µM | CC50 [5, 17]: > 100 µM | TGI ([5]; read-out: pTGI (converted)): > 100 µM | growth at 10 µM (MDA-MB-435): 106% | GI50 [6]: 45.7 µM | LC50 (50% lethal concentration) [6]: > 100 µM | TGI ([6]; read-out: pTGI (converted)): > 100 µM | GI50 (U-251): 43.7 µM | LC50 (concentration giving 50% net cell kill) (U-251): > 100 µM | TGI (U-251; read-out: pTGI (converted)): > 100 µM | growth at 10 µM (786-0): 93.5% | growth at 10 µM [7]: 102% | growth at 10 µM (SN12C [8]): 84.6% | GI50 (NCI/ADR-RES): 7.94 µM | LC50 (NCI/ADR-RES): > 100 µM | TGI (NCI/ADR-RES; read-out: pTGI (converted)): 69.2 µM | GI50 (SK-MEL-2): 31.6 µM | LC50 (SK-MEL-2): > 100 µM | TGI (SK-MEL-2; read-out: pTGI (converted)): > 100 µM | growth at 10 µM [9]: 108% | growth at 10 µM (SK-MEL-5): 101% | growth at 10 µM (NCI-H522): 92.5% | GI50 [10]: 18.6 µM | CC50 [10, 17]: > 100 µM | TGI ([10]; read-out: pTGI (converted)): > 100 µM | growth at 10 µM [11]: 99% | GI50 [12]: 3.02 µM | CC50 [12, 17]: > 100 µM | TGI ([12]; read-out: pTGI (converted)): 12 µM | growth at 10 µM [13]: 110% | growth at 10 µM (MDA-MB-231): 99.6% | growth at 10 µM (A549): 84.1% | GI50 (SN12C [14]): 11.5 µM | CC50 (SN12C [14]; [17]): > 100 µM | TGI (SN12C [14]; read-out: pTGI (converted)): 66.1 µM | growth at 10 µM [15]: 117% | GI50 (MCF7): 27.5 µM | CC50 (MCF7; [17]): > 100 µM | TGI (MCF7; read-out: pTGI (converted)): > 100 µM | GI50 (HT-29): 40.7 µM | LC50 (HT-29): > 100 µM | TGI (HT-29; read-out: pTGI (converted)): > 100 µM | growth at 10 µM (K562): 92.3% | GI50 [16]: 74.1 µM | CC50 [16, 17]: > 100 µM | TGI ([16]; read-out: pTGI (converted)): > 100 µM
